Square brackets hold non-standard residues; d marks the D form. Peptide text beside a SMILES is read from it. Hyp = O=C(O)[C@@H]1C[C@@H](O)CN1; Ahx = NCCCCCC(=O)O
What was measured:
MCF7 = assay: Cytotoxicity against human MCF7 cells incubated for 1 week by CellTiter 96 Aqueous One Solution based assay; format: functional, cell-based; conditions: MCF7, 168 h
Summary of the method: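 Cells (2 × 10^3/well, DMEM + 10% FBS, 37 °C, 5% CO2) treated with a concentration gradient of peptide for 1 week. MTS reagent added for 1 h, absorbance read at 490 nm, EC50 derived.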

[1] = molecular target: T1, von Hippel-Lindau disease tumor suppressor/Bromodomain-containing protein 4 (Homo sapiens) (UniProt O60885+P40337); assay: PROTAC activity at VHL/His-tagged BDR4 […] (unknown origin) transfected in MCF7 cells assessed as degradation by measuring fold change in remaining BRD4 level at 10 uM incubated for 12 hrs by immunoblotting analysis (reference value: […]); format: cell-based
T1 sequence (P40337 whole entry, looked up, other chains not shown, the tested form may be a part): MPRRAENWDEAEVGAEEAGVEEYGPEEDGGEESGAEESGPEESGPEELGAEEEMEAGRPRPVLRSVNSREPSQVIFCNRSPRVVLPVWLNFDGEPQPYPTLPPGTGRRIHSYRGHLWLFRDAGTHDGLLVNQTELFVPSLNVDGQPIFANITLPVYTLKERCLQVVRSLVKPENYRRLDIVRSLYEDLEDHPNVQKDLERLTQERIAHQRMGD

[2] = molecular target: T1, von Hippel-Lindau disease tumor suppressor/Bromodomain-containing protein 4 (Homo sapiens); assay: PROTAC activity at VHL/His-tagged BDR4 ET domain (471 to 730 residues) (unknown origin) transfected in MCF7 cells assessed as degradation by measuring fold change in remaining BRD4 level at 20 uM incubated for 24 hrs by immunoblotting analysis (reference value: […]); format: cell-based
[3] = molecular target: T1, von Hippel-Lindau disease tumor suppressor/Bromodomain-containing protein 4 (Homo sapiens); assay: PROTAC activity at VHL/His-tagged BDR4 ET domain (1047 to 1362 residues) (unknown origin) transfected in MCF7 cells assessed as degradation by measuring fold change in remaining BRD4 level at 10 uM incubated for 24 hrs by immunoblotting analysis (reference value: […]); format: cell-based

Compound	EC50 (MCF7) [µM]	fold change (FC) [1]	fold change (FC) [2]	fold change (FC) [3]
H-YGRKKRRQRRRRNQKFKCGE-OH	8.13			
CC[C@H](C)[C@H](NC(=O)[C@H](Cc1ccc(O)cc1)NC(=O)[C@@H]1C[C@@H](O)CN1C(=O)[C@H](C)NC(=O)[C@@H](NC(=O)CCCCCNC(=O)[C@H](CCC(=O)O)NC(=O)CNC(=O)[C@H](CS)NC(=O)[C@H](CCCCN)NC(=O)[C@H](Cc1ccccc1)NC(=O)[C@H](CCCCN)NC(=O)[C@H](CCC(N)=O)NC(=O)[C@H](CC(N)=O)NC(=O)[C@H](CCCNC(=N)N)NC(=O)[C@H](CCCNC(=N)N)NC(=O)[C@H](CCCNC(=N)N)NC(=O)[C@H](CCCNC(=N)N)NC(=O)[C@H](CCC(N)=O)NC(=O)[C@H](CCCNC(=N)N)NC(=O)[C@H](CCCNC(=N)N)NC(=O)[C@H](CCCCN)NC(=O)[C@H](CCCCN)NC(=O)[C@H](CCCNC(=N)N)NC(=O)CNC(=O)[C@@H](N)Cc1ccc(O)cc1)[C@@H](C)CC)C(=O)O (H-YGRKKRRQRRRRNQKFKCGE[Ahx]IA[Hyp]YI-OH)		0.99	0.6	1

— ChEMBL document CHEMBL5543129, “Peptide Inhibitor Targeting the Extraterminal Domain in BRD4 Potently Suppresses Breast Cancer Both In Vitro and In Vivo” (J Med Chem, 2024)
